# Experimental data taken from ChEMBL document CHEMBL1148714, “Design, synthesis, and in vivo SAR of a novel series of pyrazolines as potent selective androgen receptor modulators” (2007).
# Active and inactive are the calls of the source. The rule behind the calls is not given here.
# How the values were obtained:
# Rattus norvegicus [1] = test: Stimulation of levator ani muscle weight in castrated immature Sprague-Dawley rat at 2 mg/day, po after 5 days; format: functional
# Outline: (§1)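 Immature (~50 g) castrated male Sprague Dawley rats dosed once daily for 5 days. Test article given p.o. at 2 mg/day in 20% cyclodextrin; testosterone propionate reference given at 1 mg/day s.c. in sesame oil. Ventral prostate and levator ani wet weights taken on day 6, adjusted to body weight. % stimulation uses vehicle = 0% and testosterone = 100%. n = 3/group.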
# Rattus norvegicus [2] = test: Stimulation of prostate weight in castrated immature Sprague-Dawley rat at 2 mg/day, po after 5 days; format: functional, Prostate gland; outline: as §1
# Rattus norvegicus [3] = species on record: Rattus norvegicus; test: Stimulation of prostate weight in castrated immature Sprague-Dawley rat; format: functional, Prostate gland
# Outline: (§2)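 Immature (~50 g) castrated male Sprague Dawley rats given oral doses once daily at 0.1, 0.3, 1, 3 mg/day. Ventral prostate and levator ani wet weights adjusted to body weight. % stimulation uses vehicle = 0% and testosterone-treated (1 mg/day) group = 100%; ED50 derived from the four-point dose series. n = 3/group.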
# Rattus norvegicus [4] = species on record: Rattus norvegicus; test: Stimulation of levator ani muscle weight in castrated immature Sprague-Dawley rat; format: functional; outline: as §2
# Rattus norvegicus [5] = species on record: Rattus norvegicus; test: Inhibition of prostate weight in castrated immature male Sprague-Dawley rat at 2 mg/day relative to control; format: functional, Prostate gland
# Outline: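 Immature (~50 g) castrated male Sprague Dawley rats; test article orally at 2 mg/day once daily for 5 days, with testosterone propionate 0.1 mg/day s.c. in sesame oil. Ventral prostate wet weight taken on day 6 after CO2 euthanasia, adjusted to body weight. Inhibition given as % of testosterone-enhanced weight, vehicle group = 100% and testosterone-alone group = 0%. n = 3/group.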
# Rattus norvegicus [6] = test: Stimulation of prostate weight in castrated Sprague-Dawley rat at 30 mg/kg; format: functional, Prostate gland
# Outline: (§3)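 Mature (150–200 g) castrated male Sprague Dawley rats dosed by oral gavage once daily for 14 days in 20% cyclodextrin or 0.5% methylcellulose. Five-point doses: 0.3, 1, 3, 10, 30 mg/kg. Testosterone propionate reference given at 5 mg/kg s.c. in sesame oil. Ventral prostate and levator ani wet weights taken on day 15, adjusted to body weight. % stimulation uses vehicle = 0% and testosterone = 100%; ED50 derived from the doses. n = 3.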
# Rattus norvegicus [7] = species on record: Rattus norvegicus; test: Stimulation of prostate weight in castrated Sprague-Dawley rat; format: functional; settings: Prostate gland; outline: as §3
# Rattus norvegicus [8] = species on record: Rattus norvegicus; test: Stimulation of levator ani muscle weight in castrated Sprague-Dawley rat; format: functional; outline: as §3
# Rattus norvegicus [9] = test: Inhibition of prostate weight in intact Sprague-Dawley rat at 30 mg/kg relative to control; format: functional; settings: Prostate gland
# Rattus norvegicus [10] = test: Stimulation of prostate weight in castrated immature Sprague-Dawley rat at 1 mg/day, sc; format: functional, Prostate gland
# Rattus norvegicus [11] = test: Stimulation of levator ani muscle weight in castrated immature Sprague-Dawley rat at 1 mg/day, sc; format: functional
# Rattus norvegicus [12] = test: Stimulation of levator ani muscle weight in castrated Sprague-Dawley rat at 30 mg/kg; format: functional; outline: as §3
# Rattus norvegicus [13] = species on record: Rattus norvegicus; test: Stimulation of levator ani muscle weight in castrated immature Sprague-Dawley rat at 3 mg/day; format: functional; outline: as §2
# Rattus norvegicus [14] = species on record: Rattus norvegicus; test: Stimulation of prostate weight in castrated immature Sprague-Dawley rat at 3 mg/day; format: functional, Prostate gland; outline: as §2
Structure (SMILES),Activity (Rattus norvegicus [1]) [%],Activity (Rattus norvegicus [2]) [%],further results
CC1(C(=O)Nc2ccc(C#N)cc2)CC(C(F)(F)F)=NN1 (stereo not given),<10,<10,–
CCN1N=C(C(F)(F)F)C[C@]1(C)C(=O)Nc1ccc(C#N)c(C(F)(F)F)c1,–,–,ED50 (Rattus norvegicus [3]): >3 mg/day; ED50 (Rattus norvegicus [4]): 0.45 mg/day; Inhibition (Rattus norvegicus [5]): <10%
COc1cc(C#N)c(C(F)(F)F)cc1NC(=O)C1(C)CC(C(F)(F)F)=NN1 (stereo not given),52,18,–
CC1(C(=O)Nc2ccc(C#N)c(C(F)(F)F)c2)CC(CC(F)(F)F)=NN1 (stereo not given),10,<10,–
CCN1N=C(C(F)(F)F)C[C@@]1(C)C(=O)Nc1ccc(C#N)c(C(F)(F)F)c1,–,–,ED50 (Rattus norvegicus [3]): 2.2 mg/day; ED50 (Rattus norvegicus [4]): 0.12 mg/day; Inhibition (Rattus norvegicus [5]): 18%
CC(=O)Nc1ccc(C2=NNC(C)(C(=O)Nc3ccc(C#N)c(C(F)(F)F)c3)C2)cc1 (stereo not given),57,16,–
CCc1c(NC(=O)C2(C)CC(C(F)(F)F)=NN2)ccc(C#N)c1C(F)(F)F (stereo not given),88,14,Activity (Rattus norvegicus [6]): 18%; ED50 (Rattus norvegicus [7]): > 30 mg/kg; ED50 (Rattus norvegicus [8]): 17 mg/kg
CC1(C(=O)Nc2ccc(C#N)c(C(F)(F)F)c2)CC(C(F)(F)F)=NN1 (stereo not given),71,28,Activity (Rattus norvegicus [6]): 25%; ED50 (Rattus norvegicus [7]): > 30 mg/kg; ED50 (Rattus norvegicus [8]): 7.9 mg/kg; Activity (Rattus norvegicus [9]): inactive
CC1(C(=O)Nc2ccc(C#N)c(C(F)(F)F)c2)CC(c2ccc(F)cc2)=NN1 (stereo not given),44,20,–
CCC(=O)O[C@H]1CC[C@H]2[C@@H]3CCC4=CC(=O)CC[C@]4(C)[C@H]3CC[C@]12C [TESTOSTERONE PROPIONATE],–,–,Activity (Rattus norvegicus [10]): 100%; ED50 (Rattus norvegicus [3]): 0.1 mg/day; ED50 (Rattus norvegicus [7]): 0.25 mg/kg; ED50 (Rattus norvegicus [8]): 0.17 mg/kg; Activity (Rattus norvegicus [11]): 100%; ED50 (Rattus norvegicus [4]): 0.1 mg/day
CC1(C(=O)Nc2ccc(C#N)c(C(F)(F)F)c2)CC=NN1 (stereo not given),<10,<10,–
CCOC(=O)C1=NNC(C)(C(=O)Nc2ccc([N+](=O)[O-])c(C(F)(F)F)c2)C1 (stereo not given),<10,<10,–
CC(C)C(=O)Nc1ccc([N+](=O)[O-])c(C(F)(F)F)c1 [FLUTAMIDE],–,–,inhibition in vivo at 30 mg/kg (Rattus norvegicus [9]): 51%
CC(=O)Nc1ccc(C2=NNC(C)(C(=O)Nc3ccc(Cl)c(C(F)(F)F)c3)C2)cc1 (stereo not given),17,<10,–
CC(C)(C)C1=NNC(C)(C(=O)Nc2ccc(C#N)c(C(F)(F)F)c2)C1 (stereo not given),36,<10,–
CCO/C(=N\c1ccc(C#N)c(C(F)(F)F)c1)[C@@]1(C)CC(C(F)(F)F)=NN1,–,–,ED50 (Rattus norvegicus [3]): 0.16 mg/day; ED50 (Rattus norvegicus [4]): 0.1 mg/day; Inhibition (Rattus norvegicus [5]): <10%
CC1=NNC(C(=O)Nc2ccc(C#N)c(C(F)(F)F)c2)(C(F)(F)F)C1 (stereo not given),64,46,–
C[C@](O)(CS(=O)(=O)c1ccc(F)cc1)C(=O)Nc1ccc(C#N)c(C(F)(F)F)c1 [(R)-BICALUTAMIDE],–,–,inhibition in vivo at 30 mg/kg (Rattus norvegicus [9]): 67%; Inhibition (Rattus norvegicus [5]): 70%
CC(=O)Nc1ccc(C2=NNC(C)(C(=O)Nc3ccc([N+](=O)[O-])c(C(F)(F)F)c3)C2)cc1 (stereo not given),35,15,–
CC(=O)Nc1ccc(C2=NNC(C)(C(=O)Nc3ccc(C#N)c(C#N)c3)C2)cc1 (stereo not given),<10,<10,–
CC(C)C1=NNC(C)(C(=O)Nc2ccc(C#N)c(C(F)(F)F)c2)C1 (stereo not given),<10,<10,–
CC1(C(=O)Nc2cc(C(F)(F)F)c(C#N)cc2Cl)CC(C(F)(F)F)=NN1 (stereo not given),57,15,–
CC1(C(=O)Nc2ccc(C#N)c(C(F)(F)F)c2)CC(C(F)(F)C(F)(F)F)=NN1 (stereo not given),15,<10,–
CC1(C(=O)Nc2ccc(Cl)c(Cl)c2)CC(C(F)(F)F)=NN1 (stereo not given),<10,10,–
C[C@]1(C(=O)Nc2ccc(C#N)c(C(F)(F)F)c2)CC(C(F)(F)F)=NN1,–,–,Activity (Rattus norvegicus [12]): 9%; ED50 (Rattus norvegicus [3]): 0.94 mg/day; Activity (Rattus norvegicus [13]): 49%; Activity (Rattus norvegicus [6]): 4%; ED50 (Rattus norvegicus [7]): > 30 mg/kg; ED50 (Rattus norvegicus [8]): > 30 mg/kg; inhibition in vivo at 30 mg/kg (Rattus norvegicus [9]): 25%; Activity (Rattus norvegicus [14]): 29%; ED50 (Rattus norvegicus [4]): 0.86 mg/day; Inhibition (Rattus norvegicus [5]): 22%
CO/C(=N\c1ccc(C#N)c(C(F)(F)F)c1)C1(C)CC(C(F)(F)F)=NN1 (stereo not given),86,30,–
CC1(C(=O)Nc2ccc(C#N)c(C(F)(F)F)c2)CC(c2ccc(F)cc2)=NO1 (stereo not given),<10,<10,–

Structure (SMILES),Activity (Rattus norvegicus [1]) [%],Activity (Rattus norvegicus [2]) [%],further results
CC1(C(=O)Nc2ccc(Br)c(C(F)(F)F)c2)CC(C(F)(F)F)=NN1 (stereo not given),41,12,–
CCC1=NNC(C)(C(=O)Nc2ccc(C#N)c(C(F)(F)F)c2)C1 (stereo not given),<10,<10,–
CCN1N=C(C)CC1(C)C(=O)Nc1ccc(C#N)c(C(F)(F)F)c1 (stereo not given),55,18,–
CCc1cc(C#N)c(C(F)(F)F)cc1NC(=O)C1(C)CC(C(F)(F)F)=NN1 (stereo not given),<10,<10,–
CCO/C(=N\c1ccc(C#N)c(C(F)(F)F)c1)C1(C)CC(C(F)(F)F)=NN1 (stereo not given),75,22,ED50 (Rattus norvegicus [4]): 0.25 mg/day
CC1(C(=O)Nc2cc(C(F)(F)F)c(C#N)cc2C#N)CC(C(F)(F)F)=NN1 (stereo not given),<10,<10,–
CC1(C(=O)Nc2ccc([N+](=O)[O-])c(C(F)(F)F)c2)CC(C(F)(F)F)=NN1 (stereo not given),21,38,–
CC1(C(=O)Nc2ccc([N+](=O)[O-])c(C(F)(F)F)c2)CC(c2ccc(F)cc2)=NN1 (stereo not given),18,<10,–
CCC1(C(=O)Nc2ccc(C#N)c(C(F)(F)F)c2)CC(C(F)(F)F)=NN1 (stereo not given),67,24,Activity (Rattus norvegicus [6]): 19%; ED50 (Rattus norvegicus [7]): > 30 mg/kg; ED50 (Rattus norvegicus [8]): 21 mg/kg
CCO/C(=N\c1ccc(C#N)c(C(F)(F)F)c1)[C@]1(C)CC(C(F)(F)F)=NN1,–,–,ED50 (Rattus norvegicus [3]): >3 mg/day; ED50 (Rattus norvegicus [4]): 0.86 mg/day; Inhibition (Rattus norvegicus [5]): 27%
C[C@@]1(C(=O)Nc2ccc(C#N)c(C(F)(F)F)c2)CC(C(F)(F)F)=NN1,–,–,Activity (Rattus norvegicus [12]): 120%; ED50 (Rattus norvegicus [3]): 0.76 mg/day; Activity (Rattus norvegicus [13]): 90%; Activity (Rattus norvegicus [6]): 46%; ED50 (Rattus norvegicus [7]): > 30 mg/kg; ED50 (Rattus norvegicus [8]): 3.8 mg/kg; inhibition in vivo at 30 mg/kg (Rattus norvegicus [9]): 33%; Activity (Rattus norvegicus [14]): 51%; ED50 (Rattus norvegicus [4]): 0.11 mg/day; Inhibition (Rattus norvegicus [5]): 40%
CC1(C(=O)Nc2ccc(C#N)c(C(F)(F)F)c2)CC(C(F)(F)F)=NN1C(=O)C(F)(F)F (stereo not given),70,30,–
CC(=O)Nc1ccc(CC2=NNC(C)(C(=O)Nc3ccc(C#N)c(C(F)(F)F)c3)C2)cc1 (stereo not given),51,24,–
CC(=O)Nc1cccc(C2=NNC(C)(C(=O)Nc3ccc(C#N)c(C(F)(F)F)c3)C2)c1 (stereo not given),<10,<10,–
CC1(C(=O)Nc2cc(C(F)(F)F)c(C#N)cc2I)CC(C(F)(F)F)=NN1 (stereo not given),86,47,–
CC1=NNC(C)(C(=O)Nc2ccc(C#N)c(C(F)(F)F)c2)C1 (stereo not given),62,29,–
CC(=O)Nc1ccc(C2=NN(C)C(C)(C(=O)Nc3ccc(C#N)c(C(F)(F)F)c3)C2)cc1 (stereo not given),<10,<10,–
CC1=NOC(C)(C(=O)Nc2ccc(C#N)c(C(F)(F)F)c2)C1 (stereo not given),<10,<10,–
CN1N=C(C(F)(F)F)CC1(C)C(=O)Nc1ccc(C#N)c(C(F)(F)F)c1 (stereo not given),44,<10,–
CC1(C(=O)Nc2ccc(Cl)c(C(F)(F)F)c2)CC(C(F)(F)F)=NN1 (stereo not given),15,<10,–
CCCC1(C(=O)Nc2ccc(C#N)c(C(F)(F)F)c2)CC(C(F)(F)F)=NN1 (stereo not given),18,<10,–
N#Cc1ccc(NC(=O)C2(C(F)(F)F)CC(C(F)(F)F)=NN2)cc1C(F)(F)F (stereo not given),37,13,–
CCCC1=NNC(C)(C(=O)Nc2ccc(C#N)c(C(F)(F)F)c2)C1 (stereo not given),<10,<10,–
CCSc1cc(C#N)c(C(F)(F)F)cc1NC(=O)C1(C)CC(C(F)(F)F)=NN1 (stereo not given),42,<10,–
CCN1N=C(C(F)(F)F)CC1(C)C(=O)Nc1ccc(C#N)c(C(F)(F)F)c1 (stereo not given),95,47,–
CC1(C(=O)Nc2ccc([N+](=O)[O-])c(C(F)(F)F)c2)CC(c2ccc(NC(=O)C(F)(F)F)cc2)=NN1 (stereo not given),21,10,–
